Laboratory results taken from ChEMBL document CHEMBL4184106, “Discovering alkylamide derivatives of bexarotene as new therapeutic agents against triple-negative breast cancer” (Bioorg Med Chem Lett, 2018).
Active and inactive are the calls of the source. The rule behind the calls is not given here.

Experiments:
[1] = test system: MDA-MB-231; test: Inhibition of colony formation in human MDA-MB-231 cells at 2 uM supplemented with fresh medium containing compound every 3 days for 10 days by microscopic method based soft agar colony formation assay relative to control; type: functional
[2] = test system: BT-549; test: Induction of apoptosis in human BT549 cells assessed as ratio of cleaved caspase-8 to beta-actin level at 5 uM by western blot analysis (reference value: 1); type: functional
[3] = test system: MDA-MB-231; test: Induction of apoptosis in human MDA-MB-231 cells assessed as ratio of cleaved caspase-8 to beta-actin level at 5 uM by western blot analysis (reference value: 1); type: functional
[4] = test system: MCF7; test: Down regulation of Sox-2 expression in human MCF7 cells at 5 uM by Western blot analysis; type: functional
Summary of the method: (§1)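 MCF-7 cells were treated and lysates probed by Western blot for CSC-related markers, with β-actin as loading control. Band densitometry was normalized to DMSO-treated samples.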

[5] = test system: BT-549; test: Effect on beta-catenin translocation in nuclear fraction of human BT549 cells assessed as ratio of beta-catenin to beta-actin level at 5 uM by Western blot analysis (reference value: 1); type: functional
[6] = test system: BT-549; test: Induction of apoptosis in human BT549 cells assessed as ratio of cleaved caspase-9 to beta-actin level at 5 uM by western blot analysis (reference value: 1); type: functional
[7] = test system: BT-549; test: Inhibition of mammosphere formation in human BT549 cells assessed as ratio of C-Myc to beta actin level at 5 uM by Western blot analysis (Rvb= 1); type: functional
[8] = test system: MCF7; test: Down regulation of Nanog expression in human MCF7 cells at 5 uM by Western blot analysis; type: functional; summary of the method: as §1
[9] = test system: MCF-10A; test: Induction of apoptosis in human MCF10A cells assessed as ratio of cleaved caspase-9 to beta-actin level at 5 uM by western blot analysis (reference value: 1); type: cell-based
[10] = test system: MDA-MB-231; test: Effect on epithelial-mesenchymal transition in human MDA-MB-231 cells assessed as ratio of E-cadherin to beta-actin level at 5 uM by Western blot analysis (reference value: 1); type: functional
[11] = test system: BT-549; test: Inhibition of mammosphere formation in human BT549 cells assessed as ratio of KLF4 to beta actin level at 5 uM by Western blot analysis (Rvb= 1); type: functional
[12] = test system: MCF7; test: Inhibition of mammosphere formation in human MCF7 cells assessed as ratio of Oct4A to beta actin level at 5 uM by Western blot analysis (Rvb= 1); type: functional
Summary of the method: (§2)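 Post-treatment cell lysates were probed by Western blot for CSC markers, with β-actin as the loading control. Band densitometry was normalized to DMSO-treated samples.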

[13] = test system: MCF7; test: Induction of apoptosis in human MCF7 cells assessed as ratio of cleaved caspase-9 to beta-actin level at 5 uM by western blot analysis (reference value: 1); type: functional
[14] = test system: BT-549; test: Induction of apoptosis in human BT549 cells assessed as ratio of cleaved caspase-3 to beta-actin level at 5 uM by western blot analysis (reference value: 1); type: functional
[15] = test system: MCF7; test: Induction of apoptosis in human MCF7 cells assessed as ratio of cleaved caspase-8 to beta-actin level at 5 uM by western blot analysis (reference value: 1); type: functional
[16] = test system: MDA-MB-231; test: Effect on epithelial-mesenchymal transition in human MDA-MB-231 cells assessed as ratio of vimentin to beta-actin level at 5 uM by Western blot analysis (reference value: 1); type: functional
[17] = test system: MDA-MB-231; test: Effect on beta-catenin translocation in nuclear fraction of human MDA-MB-231 cells assessed as ratio of beta-catenin to beta-actin level at 5 uM by Western blot analysis (reference value: 1); type: functional
[18] = test system: MDA-MB-231; test: Cytotoxicity against human MDA-MB-231 cells assessed as reduction in cell viability by MTT assay; type: functional, cell-based
[19] = test system: MCF7; test: Inhibition of mammosphere formation in human MCF7 cells at 2 uM after 7 days by microscopic method; type: functional, cell-based
Summary of the method: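 MCF-7 cells were grown under mammosphere-forming conditions with compound. Spheres 60 μm or larger were counted for quantitation.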

[20] = test system: BT-549; test: Effect on epithelial-mesenchymal transition in human BT549 cells assessed as ratio of slug to beta-actin level at 5 uM by Western blot analysis (reference value: 1); type: functional
[21] = test system: MCF-10A; test: Cytotoxicity against human MCF10A cells assessed as reduction in cell viability by MTT assay; type: cell-based
[22] = test system: BT-549; test: Effect on epithelial-mesenchymal transition in human BT549 cells assessed as ratio of vimentin to beta-actin level at 5 uM by Western blot analysis (reference value: 1); type: functional
[23] = test system: MDA-MB-231; test: Induction of apoptosis in nuclear fractions of human MDA-MB-231 cells assessed as ratio of cleaved PARP to beta-actin level at 5 uM by western blot analysis (reference value: 1); type: functional
[24] = test system: MCF-10A; test: Induction of apoptosis in human MCF10A cells assessed as ratio of cleaved caspase-8 to beta-actin level at 5 uM by western blot analysis (reference value: 1); type: cell-based
[25] = test system: BT-549; test: Induction of apoptosis in nuclear fractions of human BT549 cells assessed as ratio of cleaved PARP to beta-actin level at 5 uM by western blot analysis (reference value: 1); type: functional
[26] = test system: BT-549; test: Induction of apoptosis in nuclear fractions of human BT549 cells assessed as ratio of PARP to beta-actin level at 5 uM by western blot analysis (reference value: 1); type: functional
[27] = test system: MCF7; test: Down regulation of c-Myc expression in human MCF7 cells at 5 uM by Western blot analysis; type: functional; summary of the method: as §1
[28] = test system: MCF7; test: Inhibition of colony formation in human MCF7 cells at 5 uM supplemented with fresh medium containing compound every 3 to 4 days for 7 days by crystal violet staining based adherent cell colony-forming assay; type: functional
Summary of the method: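 MCF-7 cells were plated for adherent colony formation and treated for 7 days. Colonies were counted at the end of treatment and normalized to untreated samples.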

[29] = test system: MCF7; test: Down regulation of KLF4 expression in human MCF7 cells at 5 uM by Western blot analysis; type: functional; summary of the method: as §1
[30] = test system: BT-549; test: Effect on epithelial-mesenchymal transition in human BT549 cells assessed as ratio of E-cadherin to beta-actin level at 5 uM by Western blot analysis (reference value: 1); type: functional
[31] = test system: MCF7; test: Inhibition of mammosphere formation in human MCF7 cells assessed as ratio of C-Myc to beta actin level at 5 uM by Western blot analysis (Rvb= 1); type: functional; summary of the method: as §2
[32] = test system: MDA-MB-231; test: Inhibition of mammosphere formation in human MDA-MB-231 cells assessed as ratio of KLF4 to beta actin level at 5 uM by Western blot analysis (Rvb= 1); type: functional; summary of the method: as §2
[33] = test system: BT-549; test: Cytotoxicity against human BT549 cells assessed as reduction in cell viability at 5 uM by MTT assay; type: functional
[34] = test system: MDA-MB-231; test: Induction of apoptosis in human MDA-MB-231 cells assessed as ratio of cleaved caspase-3 to beta-actin level at 5 uM by western blot analysis (reference value: 1); type: functional
[35] = test system: MCF-10A; test: Induction of apoptosis in human MCF10A cells assessed as ratio of cleaved caspase-3 to beta-actin level at 5 uM by western blot analysis (reference value: 1); type: cell-based
[36] = test system: MDA-MB-231; test: Effect on beta-catenin translocation in cytosolic fraction of human MDA-MB-231 cells assessed as ratio of beta-catenin to beta-actin level at 5 uM by Western blot analysis (reference value: 1); type: functional
[37] = test system: MCF7; test: Inhibition of mammosphere formation in human MCF7 cells assessed as ratio of KLF4 to beta actin level at 5 uM by Western blot analysis (Rvb= 1); type: functional; summary of the method: as §2

SMILES: C=C(c1ccc(C(=O)NCCN2CCCC2)cc1)c1cc2c(cc1C)C(C)(C)CCC2(C)C
- inhibition (INH) [1]: 90%
- Ratio [2]: 1
- Ratio [3]: 3.7
- Activity [4]: 60%
- Ratio [5]: 0.5
- Ratio [6]: 2.1
- Ratio [7]: 0.8
- Activity [8]: 20%
- Ratio [9]: 1
- Ratio [10]: 6.2
- Ratio [11]: 0.8
- Ratio [12]: 1.1
- Ratio [13]: 1.2
- Ratio [14]: 2.1
- Ratio [15]: 1
- Ratio [16]: 0.3
- Ratio [17]: 0.4
- EC50 [18]: < 10 µM
- inhibition [19]: Active
- Ratio [20]: 0.7
- Activity [21]: Non-Toxic
- Ratio [22]: 1
- Ratio [23]: 1.5
- Ratio [24]: 1
- Ratio [25]: 2.5
- Ratio [26]: 0.9
- Activity [27]: 10 - 30%
- inhibition (INH) [28]: 80%
- Activity [29]: 10 - 30%
- Ratio [30]: 6.3
- Ratio [31]: 0.8
- Ratio [32]: 0.5
- Activity [33]: 60%
- Ratio [34]: 3.4
- Ratio [35]: 1
- Ratio [36]: 2.1
- Ratio [37]: 0.7
